Laboratory results as given in ChEMBL document CHEMBL1155126, “2-N-Methyl modifications and SAR studies of manzamine A” (Bioorg Med Chem, 2008).
In brackets after ≈: the same amount, converted by molar mass. Activity calls are given as the source filed them. No cut-off for these calls is given here.

Tests used:
[1] = tested on: Mycobacterium intracellulare; assay: Antimicrobial activity against Mycobacterium intracellular ATCC 23068; format: functional, organism-based
Summary of the method: (§1)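 Broth microdilution following modified CLSI methods; M. intracellulare by a modified Franzblau method. Samples serially diluted in 20% DMSO/saline and plated in duplicate. Inocula set by OD630 of suspensions in incubation broth. Growth read at 630 nm, or fluorescence 544ex/590em for M. intracellulare, before and after incubation. MIC is the lowest concentration with no detectable growth. MFC/MBC comes from subculturing clear wells onto agar.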

Staphylococcus aureus [2] = assay: Antimicrobial activity against methicillin-resistant Staphylococcus aureus ATCC 43300; format: functional, organism-based
Summary of the method: (§2)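 Modified CLSI broth microdilution; M. intracellulare by a modified Franzblau method. Samples were serially diluted in 20% DMSO/saline and tested in duplicate. Inocula were set by OD630 in broth. MIC is the lowest concentration with no detectable growth; MFC/MBC is the lowest concentration giving no growth after 5 µL is subcultured to agar.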

Staphylococcus aureus [3] = assay: Antimicrobial activity against methicillin-resistant Staphylococcus aureus ATCC 43300 at 3.0 uM; format: functional, organism-based
Candida albicans [4] = assay: Antimicrobial activity against Candida albicans ATCC 90028; format: functional, organism-based
Summary of the method: as §2, with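 “broth. Growth was read before and after incubation at 630 nm, or by fluorescence 544ex/590em for A. fumigatus and M. intracellulare.” for “broth.”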

Cryptococcus neoformans [5] = assay: Antimicrobial activity against Cryptococcus neoformans ATCC 90113
Cryptococcus neoformans [6] = assay: Antimicrobial activity against Cryptococcus neoformans ATCC 90113 at 89 uM; format: functional, organism-based
[7] = Selectivity index, ratio of IC50 for african green monkey (Cercopithecus aethiops) Vero cells to IC50 for chloroquine-resistant Plasmodium falciparum W2; format: toxicity, cell-based; settings: read-out: Ratio IC50
Summary of the method: (§3)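 Ratio of Vero IC50 (neutral red, 48 h exposure) to P. falciparum IC50 from the 72 h LDH assay on the matching strain (W2 or D6).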

Hepatitis C virus [8] = assay: Antiviral activity against HCV at 10 uM; format: functional, Hepacivirus hominis
Summary of the method: (§4)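 HCV replicon in Huh-7 cells. Compound tested at 10 µM in triplicate, added immediately after seeding. HCV RNA and rRNA measured as ΔCt values and reported as % inhibition of each.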

Pseudomonas aeruginosa = assay: Antimicrobial activity against Pseudomonas aeruginosa ATCC 27853; format: functional, organism-based
Summary of the method: as §2, with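 “broth. Growth was read before and after incubation at 630 nm, or by fluorescence 544ex/590em for A. fumigatus and M. intracellulare.” for “broth.”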

Escherichia coli = assay: Antimicrobial activity against Escherichia coli ATCC 35218; format: functional, organism-based
Summary of the method: as §2, with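 “broth. Growth was read before and after incubation at 630 nm, or by fluorescence 544ex/590em for A. fumigatus and M. intracellulare.” for “broth.”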

Plasmodium falciparum [9] = assay: Antimalarial activity after 72 hrs against chloroquine-sensitive Plasmodium falciparum D6 as LDH activity; format: functional, organism-based; settings: D6, 72 h
Summary of the method: (§5)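 D6 or W2 parasitised red cells (2% parasitemia, 2% hematocrit) in RPMI 1640 with 10% human serum and 60 µg/mL amikacin, added to serially diluted samples. Cultures were gassed with 90% N2/5% O2/5% CO2 and held 72 h at 37 °C. Parasite LDH was read with Malstat reagent plus NBT/PES, stopped with 5% acetic acid, at 650 nm.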

[10] = Selectivity index, ratio of IC50 for african green monkey (Cercopithecus aethiops) Vero cells to IC50 for chloroquine-sensitive Plasmodium falciparum D6; format: toxicity, cell-based; settings: read-out: Ratio IC50; summary of the method: as §3
Candida albicans [11] = assay: Antimicrobial activity against Candida albicans ATCC 90028 at 89 uM; format: functional, organism-based
Hepatitis C virus [12] = assay: Antiviral activity against HCV in Huh7 cells at 10 uM by replicon assay; format: functional, Hepacivirus hominis, Huh-7; summary of the method: as §4
Cryptococcus neoformans [13] = assay: Antimicrobial activity against Cryptococcus neoformans ATCC 90113; format: functional, organism-based; summary of the method: as §1
Aspergillus fumigatus = assay: Antimicrobial activity against Aspergillus fumigatus ATCC 90906; format: functional, organism-based
Summary of the method: as §2, with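 “broth. Growth was read before and after incubation at 630 nm, or by fluorescence 544ex/590em for A. fumigatus and M. intracellulare.” for “broth.”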

Vero [14] = assay: Cytotoxicity against african green monkey Vero cells at 17 uM after 48 hrs by neutral red assay; format: cell-based; settings: chlorocebus sabaeus
Summary of the method: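 Vero cells seeded at 25,000 cells/well and incubated 24 h. Samples added at a range of concentrations, top concentration 17 µM, then incubated a further 48 h. Viable cells measured by Neutral Red uptake. IC50 taken from dose-response curves; doxorubicin positive control.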

Plasmodium falciparum [15] = assay: Antimalarial activity after 72 hrs against chloroquine-resistant Plasmodium falciparum W2 as LDH activity; format: functional, organism-based; settings: W2, 72 h; summary of the method: as §5
[16] = tested on: Mycobacterium intracellulare; assay: Antimicrobial activity against Mycobacterium intracellular ATCC 23068 at 89 uM; format: functional, organism-based
Plasmodium falciparum [17] = assay: Antimalarial activity after 72 hrs against chloroquine-sensitive Plasmodium falciparum D6 at 8 uM as LDH activity; format: functional, organism-based
Plasmodium falciparum [18] = assay: Antimalarial activity after 72 hrs against chloroquine-resistant Plasmodium falciparum W2 at 8 uM as LDH activity; format: functional, organism-based
Staphylococcus aureus [19] = assay: Antimicrobial activity against methicillin-resistant Staphylococcus aureus ATCC 43300 at 89 uM; format: functional, organism-based
Candida albicans [20] = assay: Antimicrobial activity against Candida albicans ATCC 90028 at 91 uM; format: functional, organism-based
Staphylococcus aureus [21] = assay: Antimicrobial activity against methicillin-resistant Staphylococcus aureus ATCC 43300 at 91 uM; format: functional, organism-based
Vero [22] = assay: Cytotoxicity against african green monkey Vero cells after 48 hrs by neutral red assay; format: cell-based; settings: Chlorocebus sabaeus
Summary of the method: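 Vero monkey kidney fibroblasts were seeded at 25,000 cells/well and grown 24 h. Samples at graded concentrations were then added for 48 h. Viable cells were counted by neutral red uptake, and IC50 was taken from dose-response curves, with doxorubicin as positive control.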

Staphylococcus aureus [23] = assay: Antimicrobial activity against methicillin-resistant Staphylococcus aureus ATCC 43300 at 87 uM; format: functional, organism-based
Candida albicans [24] = assay: Antimicrobial activity against Candida albicans ATCC 90028 at 87 uM; format: functional, organism-based
[25] = tested on: Mycobacterium intracellulare; assay: Antimicrobial activity against Mycobacterium intracellular ATCC 23068 at 87 uM; format: functional, organism-based

Compound | IC50 [1] | MBC [1] | MIC [1] | selectivity ratio [7] | Activity (Pseudomonas aeruginosa) | Activity (Escherichia coli) | IC50 (Plasmodium falciparum [9]) | selectivity ratio [10] | IC50 (Cryptococcus neoformans [13]) | Activity (Aspergillus fumigatus) | Activity (Vero [14]) | IC50 (Plasmodium falciparum [15]) | other results
O=C(O)c1cn(C2CC2)c2cc(N3CCNCC3)c(F)cc2c1=O [CIPROFLOXACIN] | 1100 nM | 3 µM (≈ 0.994 µg/mL) | 1.5 µM (≈ 0.497 µg/mL) | – | – | – | – | – | – | – | – | – | MIC (Staphylococcus aureus [2]): 1.5 µM (≈ 0.497 µg/mL); Activity (Staphylococcus aureus [3]): inactive
C[C@@H]1[C@H](O)[C@@H](C)/C=C/C=C/C=C/C=C/C=C/C=C/C=C/[C@H](O[C@@H]2O[C@H](C)[C@@H](O)[C@H](N)[C@@H]2O)C[C@@H]2O[C@](O)(C[C@@H](O)C[C@@H](O)[C@H](O)CC[C@@H](O)C[C@@H](O)CC(=O)O[C@H]1C)C[C@H](O)[C@H]2C(=O)O [AMPHOTERICIN B] | – | – | – | – | – | – | – | – | – | – | – | – | MFC (Candida albicans [4]): 1.35 µM (≈ 1.25 µg/mL); IC50 (Cryptococcus neoformans [5]): 800 nM; MFC (Cryptococcus neoformans [6]): 1.35 µM (≈ 1.25 µg/mL); MIC (Cryptococcus neoformans [6]): 1.35 µM (≈ 1.25 µg/mL)
C[n+]1ccc2c([nH]c3ccccc32)c1C1=C[C@@]2(O)CC/C=C\CCCCN3CCC1[C@]1(C[C@@H]4/C=C\CCCCN4[C@H]12)C3.O=S(=O)([O-])C(F)(F)F (some centres undefined) | 17800 nM | 44.5 µM | 44.5 µM | > 17.5 | inactive | inactive | 736 nM | > 24 | 71100 nM | inactive | Non-toxic | 1010 nM | Activity (Hepatitis C virus [8]): 99.87%; Activity (Cryptococcus neoformans [6]): inactive; IC50 (Staphylococcus aureus [2]): 44500 nM; MBC (Staphylococcus aureus [2]): 89 µM; MIC (Staphylococcus aureus [2]): 89 µM; Activity (Candida albicans [11]): inactive; Activity (Hepatitis C virus [12]): 100%
C[C@@H]1CC[C@H]2[C@@H](C)C(=O)O[C@@H]3O[C@@]4(C)CC[C@@H]1[C@]32OO4 [ARTEMISININ] | – | – | – | > 3700 | – | – | 6.3 nM | > 2700 | – | – | Non-toxic | 4.5 nM | –
Cn1c2ccccc2c2ccnc(C3=C[C@@]4(O)CC/C=C\CCCCN5CCC3[C@]3(C[C@@H]6/C=C\CCCCN6[C@H]34)C5)c21 (some centres undefined) [9N-METHYLMANZAMINE A] | – | – | – | – | inactive | inactive | – | – | – | inactive | Non-toxic | – | Activity (Cryptococcus neoformans [6]): inactive; Activity [16]: inactive; Activity (Plasmodium falciparum [17]): inactive; Activity (Candida albicans [11]): inactive; Activity (Plasmodium falciparum [18]): inactive; Activity (Staphylococcus aureus [19]): inactive
CCN(CC)CCCC(C)Nc1ccnc2cc(Cl)ccc12 (centres undefined) [CHLOROQUINE] | – | – | – | – | – | – | – | – | – | – | Non-toxic | – | –
O[C@]12C=C(c3nccc4c3[nH]c3ccccc34)[C@@H]3CCN(CCCC/C=C\CC1)C[C@@]31C[C@@H]3/C=C\CCCCN3[C@H]12 [MANZAMINE A] | 180 nM | 2.84 µM (≈ 1.56 µg/mL) | 0.36 µM (≈ 0.198 µg/mL) | 25.2 | inactive | inactive | 17 nM | 29.4 | 2700 nM | inactive | – | 20 nM | IC50 (Candida albicans [4]): 16400 nM; IC50 (Staphylococcus aureus [2]): 180 nM; Activity (Candida albicans [20]): inactive; Activity (Staphylococcus aureus [21]): inactive; IC50 (Vero [22]): 501 nM; MFC (Cryptococcus neoformans [13]): 23 µM (≈ 12.6 µg/mL); MIC (Cryptococcus neoformans [13]): 5.7 µM (≈ 3.13 µg/mL)
CO[C@]12C=C(c3c4[nH]c5ccccc5c4cc[n+]3C)C3CCN(CCCC/C=C\CC1)C[C@@]31C[C@@H]3/C=C\CCCCN3[C@H]12.O=S(=O)([O-])C(F)(F)F (some centres undefined) | – | – | – | – | inactive | inactive | – | – | 52000 nM | inactive | Non-toxic | – | Activity (Staphylococcus aureus [23]): inactive; Activity (Candida albicans [24]): inactive; Activity (Plasmodium falciparum [17]): inactive; MFC (Cryptococcus neoformans [13]): 87 µM; MIC (Cryptococcus neoformans [13]): 87 µM; Activity (Plasmodium falciparum [18]): inactive; Activity [25]: inactive
